# Screens from PubChem.
# An excerpt weighted towards active compounds, which were near 1.5% of everything screened.
# Jurkat NFkB inh: inhibitors of the PMA/ionomycin-induced NF-kB reporter in Jurkat cells; inhibition, % at 4 µM; AID 435003; PMA/ionomycin-induced NF-kB luciferase reporter, luminescence; 330,000 compounds, 0.53% hits; in the data active = inhibition above about 50%
# NR2E3 ag-1: human photoreceptor-specific nuclear receptor agonism | 360,000 compounds, 0.35% hits | Q9Y5X4 | AID 602229 | CHO-S Gal4-NCOR/VP16-NR2E3 two-hybrid, luciferase | inhibition of corepressor binding, % at 3.98 µM;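 active = inhibition above the mean of all tested compounds plus 3 SD, cut at about 70% in these data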;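 note: 0% = DMSO with NR2E3 transfected cells and 100% = cells lacking NR2E3 construct; higher means lower luciferase signal from less NR2E3 corepressor binding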
# JMJD2C inh: human JMJD2C demethylase inhibition | 330,000 compounds, 0.069% hits | Q9H3R0 | GST-JMJD2C(1-420) H3K9me3 demethylation, DELFIA europium | AID 2099 | inhibition, % at 2.35 µM;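 active = more than half of a compound's replicate wells show inhibition beyond 50%, single wells judged on their own value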;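 note: signal counts dimethyl H3K9 product captured on neutravidin plate; 0% = median of DMSO wells and 100% = 0.3 times that DMSO median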
# GalR3 antagonist: human GalR3 antagonism. O60755. HEK293 GalR3-CNG cAMP membrane potential fluorescence; galR3 body fused to GalR1 C-terminus. inhibition, % at 3 µM. 360,000 compounds, 0.44% hits. AID 651719;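 active = inhibition above the screen-wide average plus 3 SD, cut at about 13% in these data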;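 note: forskolin and galanin both at EC90 stimulate the cells; cAMP rise reported by CNG channel membrane potential dye signal; 0% = forskolin plus galanin with DMSO and 100% = forskolin alone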
# Target sequence (O60755 1-299 limits assumed): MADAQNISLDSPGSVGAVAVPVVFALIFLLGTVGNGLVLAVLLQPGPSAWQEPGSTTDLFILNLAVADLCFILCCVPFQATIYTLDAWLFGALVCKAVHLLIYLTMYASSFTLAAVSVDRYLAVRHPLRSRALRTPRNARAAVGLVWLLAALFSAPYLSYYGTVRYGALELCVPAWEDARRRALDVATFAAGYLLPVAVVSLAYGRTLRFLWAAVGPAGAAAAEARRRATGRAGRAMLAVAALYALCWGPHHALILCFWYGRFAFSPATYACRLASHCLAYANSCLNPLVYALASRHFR
# 697 NFkB inh: lowers PMA/ionomycin-induced NF-kB signal in 697 B cells; 697 B-cell NF-kB luciferase reporter, 16 h; inhibition, % at 4 µM; 330,000 compounds, 0.33% hits; in the data active = inhibition above about 35%
# NR2E3 ag-2: activates human photoreceptor nuclear receptor NR2E3. 320,000 compounds, 0.12% hits. GST-NR2E3/biotin-RetCOR TR-FRET, 1536-well. Q9Y5X4. inhibition of corepressor binding, % at 4.78 µM;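 active = percent inhibition above the cutoff of mean plus 3 SD of all tested compounds, set per screening campaign, cut at about 20% in these data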;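 note: 0% = DMSO wells and 100% = biotin wells as full block of FRET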
#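 Material: NR2E3–RetCOR corepressor complex / Amount: 1.35 nM GST-NR2E3 / Medium: Tris pH 7.5 / Compound: single nominal compound dose of 4.8 µM / Incubation: 5 h at 4 °C / Technique: TR-FRET, Eu(K)-anti-GST donor, streptavidin-D2 acceptor, ex 340, em 617/671 nm / Read-out basis: percent loss of FRET ratio relative to control wells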
# Jurkat NFkB conf: lowers PMA/ionomycin-induced NF-kB signal in Jurkat cells. shares compounds with Jurkat NFkB inh. Jurkat NF-kB luciferase, 16 h. inhibition, % at 4 µM. 2,700 compounds, 27% hits. AID 435020;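 active = inhibition reaching about 45% at 4 µM in either replicate, limit read from the data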;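 note: plate controls were PMA/ionomycin stimulated DMSO wells for no effect and unstimulated DMSO wells for full effect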
# Numbers without * were called inactive; · = not tested or not shown.
SMILES,Jurkat NFkB inh,NR2E3 ag-1,JMJD2C inh,GalR3 antagonist,697 NFkB inh,NR2E3 ag-2,Jurkat NFkB conf
COc1ccccc1N1CCN(C(=O)c2ccc(-c3ccc(Cl)cc3)o2)CC1,63*,-3,-5,-3,-48,-1,53*
CN1CCN(c2ccc([N+](=O)[O-])cc2C(=O)c2ccc(Br)cc2)CC1,73*,-76,20,-4,-31,1,26
CCc1ccc(-c2nc(SCC(=O)N(C)C3CCS(=O)(=O)C3)n[nH]2)cc1 (stereo not drawn),3,-30,2,-1,-12,4,·
Cc1ccc(S(=O)(=O)N2CCOCC2)cc1C(=O)N1c2ccccc2Sc2ccccc21,1,-21,-8,-1,-2,1,·
C(=C\c1ccccc1)/CSc1nnc(-c2ccccc2)n1Cc1ccco1,60*,3,6,-5,-41,1,23
O=C(CN(C(=O)CNC(=O)c1cccs1)c1cccc(F)c1)NC1CCCC1,-1,2,1,-8,-4,2,·
COC(=O)CCC(=O)NC(=S)Nc1sc(C)c(C)c1C(N)=O,65*,2,1,-2,-41,13,50*
COC(=O)[C@@]1(Cc2ccc(OC)cc2)[C@H]2c3cc(C(=O)N4CCCC4)n(Cc4ccsc4Br)c3C[C@H]2CN1C(=O)c1ccccc1,·,-3,·,-2,·,·,·
COC1OC(COCc2ccccc2)C2OC(C)(C)OC2C1O (stereo not drawn),·,·,·,-6,·,·,·
C[C@H](CO)N1C[C@H](C)[C@H](CN(C)C(=O)C2CCCCC2)OCc2cnnn2CCCC1=O,·,·,·,-5,·,·,·
Cc1ccc(C)c(C(=O)CN2C(=O)NC3(CCC(C)CC3)C2=O)c1 (stereo not drawn),64*,-10,19,-2,-68,0,8
COCCNC(=O)CN(C(=O)Cn1nnc2ccccc21)c1cccc(C)c1C,6,-10,1,-4,5,-2,·
CCC(=O)N1CCc2cc(OC)c(OC)cc2C1COc1ccc(F)cc1 (stereo not drawn),64*,-4,-13,-7,-13,-2,-1
CN(CC(=O)Nc1ccccc1Cl)C(=O)c1ccc(Cl)c(S(=O)(=O)N2CCCCCC2)c1,-12,-2,2,-8,-17,·,·
Cc1ccc(S(=O)(=O)Nc2cccc(-c3ccc4nncn4n3)c2)cc1,59*,-42,-1,-6,-8,-2,48*
COC(=O)/C(=C\Nc1ccc(OC)cc1)NC(=O)c1ccc(Cl)cc1Cl,-13,-32,-3,-3,4,1,·
COc1cc(NC(=NS(=O)(=O)c2ccccc2)c2ccccc2)ncn1,·,-68,·,-6,·,·,·
COc1ccc(CCN(C)C(=O)COc2ccc(C(=O)c3ccccc3)cc2)cc1OC,17,10,-27,-4,12,-3,·
COc1ccc(CCC(=O)OCC(=O)Nc2ccccc2)cc1,-8,-28,-4,-9,6,-3,·
Cc1nn(-c2ccccc2)c(C)c1/C=N/NC(=O)c1cc(-c2ccc(Br)s2)[nH]n1,62*,-2,0,-1,-19,0,28
Cc1cc(C)cc(N(C(=O)c2csnn2)C(C(=O)NC2CCCC2)c2ccccn2)c1 (stereo not drawn),-3,1,1,-9,5,-1,·
COC(=O)c1ccc2c(c1)c(-c1ccccc1)c(-c1ccccc1)n2C,·,-18,·,-6,5,·,·
S=c1nc(C2COc3ccccc3O2)[nH][nH]1 (stereo not drawn),-16,-64,8,-4,-5,-2,·
CC(C)(C)OC(=O)NCCCCCc1cn(CC(=O)NCCCCCCCCCCC(=O)N2CCN(C(=O)OC(C)(C)C)CC2)nn1,55*,-34,0,5,-13,6,56*
Nc1cc(=O)[nH]c(SCc2cccc3ccccc23)n1,11,-35,-3,-4,4,0,·
O=C(C(O)c1ccccc1)N1CCN(S(=O)(=O)c2ccc(C(F)(F)F)cc2)CC1 (stereo not drawn),·,·,·,-5,·,·,·
CNC(=O)c1ccsc1NC(=O)c1ccc(S(=O)(=O)N2CCCc3ccccc32)cc1,8,-7,13,10,-32,0,·
O=[N+]([O-])c1ccc(N2CCN(c3cccc(Cl)c3)CC2)nc1,61*,8,15,-11,5,-2,15
